Measured values from ChEMBL document CHEMBL3856209, “Novel pyrazolopyridine derivatives as potential angiogenesis inhibitors: Synthesis, biological evaluation and transcriptome-based mechanistic analysis” (Eur J Med Chem, 2016).

What was measured:
Format in all cases: functional, Homo sapiens
[1] = tested on: HUVEC; experiment: Effect on CENPA gene expression in serum-starved HUVEC after 6 hrs by microarray analysis relative to control
Summary of the method: (§1)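 Serum-starved confluent HUVEC treated with 2 μM compound or DMSO in 2.5% FBS for 6 h or 24 h; RNA hybridized to Illumina Human-HT12 arrays. Data background-corrected, vst-transformed and rsn-normalized. Differential probes called by moderated paired t-test (limma) at p < 0.05 and log2 fold change >|0.5| vs DMSO.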

[2] = tested on: HUVEC; experiment: Effect on FILIP1L gene expression in serum-starved HUVEC after 6 hrs by microarray analysis relative to control
Summary of the method: (§2)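 Confluent, serum-starved HUVEC (pooled from 3–5 donors, passage ≤4) treated with 2 μM compound or vehicle with 2.5% FBS for 6 h or 24 h. Total RNA hybridized to Illumina Human-HT12 arrays. Data were background-corrected, vst-transformed and rsn-normalized. Hits called by moderated paired t-test versus DMSO-treated cells, p < 0.05 and log2 fold change >|0.5|.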

[3] = tested on: HUVEC; experiment: Effect on ITGA2 gene expression in serum-starved HUVEC after 6 hrs by microarray analysis relative to control; summary of the method: as §2
[4] = tested on: HUVEC; experiment: Effect on PNISR gene expression in serum-starved HUVEC after 6 hrs by microarray analysis relative to control
Summary of the method: (§3)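 Serum-starved confluent HUVEC (pooled from 3–5 donors, passage ≤4) were treated with 2 μM compound or vehicle in 2.5% FBS for 6 h or 24 h, and total RNA was isolated. Hybridization was on Illumina Human-HT12. Data were processed with bgAdjust, vst and rsn normalization. Changes versus DMSO were called by moderated paired t-test at p < 0.05 and |log2 fold change| > 0.5.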

[5] = tested on: HUVEC; experiment: Effect on PNISR gene expression in serum-starved HUVEC after 24 hrs by microarray analysis relative to control; summary of the method: as §3
[6] = tested on: HUVEC; experiment: Effect on MMP1 gene expression in serum-starved HUVEC after 6 hrs by microarray analysis relative to control; summary of the method: as §3
[7] = tested on: HUVEC; experiment: Effect on RNA18S5 gene expression in serum-starved HUVEC after 6 hrs by microarray analysis relative to control
[8] = tested on: HUVEC; experiment: Effect on SND1-IT1 gene expression in serum-starved HUVEC after 24 hrs by microarray analysis relative to control
[9] = tested on: HUVEC; experiment: Effect on TAOK1 gene expression in serum-starved HUVEC after 6 hrs by microarray analysis relative to control
[10] = tested on: HUVEC; experiment: Effect on TAOK1 gene expression in serum-starved HUVEC after 24 hrs by microarray analysis relative to control
[11] = tested on: HUVEC; experiment: Effect on ACLY gene expression in serum-starved HUVEC after 6 hrs by microarray analysis relative to control; summary of the method: as §1
[12] = tested on: HUVEC; experiment: Effect on ANKRD1 gene expression in serum-starved HUVEC after 6 hrs by microarray analysis relative to control
Summary of the method: (§4)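 Confluent serum-starved HUVEC (primary, pooled from 3–5 donors, passage ≤4) treated with 2 μM compound or DMSO vehicle in 2.5% FBS for 6 h or 24 h. Total RNA hybridized to Illumina Human-HT12 arrays, background-corrected, vst-transformed and rsn-normalized. Differential expression versus DMSO by moderated paired t-test (p < 0.05, |log2 fold change| > 0.5).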

[13] = tested on: HUVEC; experiment: Effect on CCNA2 gene expression in serum-starved HUVEC after 6 hrs by microarray analysis relative to control; summary of the method: as §1
[14] = tested on: HUVEC; experiment: Effect on CD68 gene expression in serum-starved HUVEC after 6 hrs by microarray analysis relative to control; summary of the method: as §1
[15] = tested on: HUVEC; experiment: Effect on CTSH gene expression in serum-starved HUVEC after 6 hrs by microarray analysis relative to control; summary of the method: as §2
[16] = tested on: HUVEC; experiment: Effect on FAM198B gene expression in serum-starved HUVEC after 6 hrs by microarray analysis relative to control; summary of the method: as §4
[17] = tested on: HUVEC; experiment: Effect on FDPS gene expression in serum-starved HUVEC after 6 hrs by microarray analysis relative to control
Summary of the method: (§5)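 Serum-starved confluent HUVEC (primary, pooled from 3–5 donors, passage ≤4) treated with 2 μM test compound or DMSO vehicle (working dilutions ≤0.1% v/v) in presence of 2.5% FBS for 6 h or 24 h; total RNA hybridized to Illumina Human-HT12 arrays; background correction, vst, rsn normalization; moderated paired t-test versus DMSO, thresholds p < 0.05 and log2 fold change >|0.5|.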

[18] = tested on: HUVEC; experiment: Effect on GRPEL2 gene expression in serum-starved HUVEC after 6 hrs by microarray analysis relative to control; summary of the method: as §2
[19] = tested on: HUVEC; experiment: Effect on HMGCR gene expression in serum-starved HUVEC after 6 hrs by microarray analysis relative to control; summary of the method: as §2
[20] = tested on: HUVEC; experiment: Effect on KIF11 gene expression in serum-starved HUVEC after 6 hrs by microarray analysis relative to control; summary of the method: as §2
[21] = tested on: HUVEC; experiment: Effect on MGARP gene expression in serum-starved HUVEC after 6 hrs by microarray analysis relative to control; summary of the method: as §3
[22] = tested on: HUVEC; experiment: Effect on MSMO1 gene expression in serum-starved HUVEC after 6 hrs by microarray analysis relative to control; summary of the method: as §3
[23] = tested on: HUVEC; experiment: Effect on OIP5 gene expression in serum-starved HUVEC after 6 hrs by microarray analysis relative to control
[24] = tested on: HUVEC; experiment: Effect on PLA2G4C gene expression in serum-starved HUVEC after 6 hrs by microarray analysis relative to control; summary of the method: as §3
[25] = tested on: HUVEC; experiment: Effect on PLK4 gene expression in serum-starved HUVEC after 6 hrs by microarray analysis relative to control; summary of the method: as §3
[26] = tested on: HUVEC; experiment: Effect on RNU1-28P gene expression in serum-starved HUVEC after 6 hrs by microarray analysis relative to control
[27] = tested on: HUVEC; experiment: Effect on TM7SF2 gene expression in serum-starved HUVEC after 6 hrs by microarray analysis relative to control
[28] = tested on: HUVEC; experiment: Effect on TP53INP2 gene expression in serum-starved HUVEC after 6 hrs by microarray analysis relative to control
[29] = tested on: HUVEC; experiment: Effect on TUBB4B gene expression in serum-starved HUVEC after 6 hrs by microarray analysis relative to control
[30] = tested on: HUVEC; experiment: Effect on TYMS gene expression in serum-starved HUVEC after 6 hrs by microarray analysis relative to control
[31] = tested on: HUVEC; experiment: Effect on UBE2J1 gene expression in serum-starved HUVEC after 6 hrs by microarray analysis relative to control
[32] = tested on: HUVEC; experiment: Effect on ZMAT3 gene expression in serum-starved HUVEC after 6 hrs by microarray analysis relative to control
[33] = tested on: HUVEC; experiment: Effect on CCNA2 gene expression in serum-starved HUVEC after 24 hrs by microarray analysis relative to control; summary of the method: as §4
[34] = tested on: HUVEC; experiment: Effect on CENPF gene expression in serum-starved HUVEC after 24 hrs by microarray analysis relative to control; summary of the method: as §5
[35] = tested on: HUVEC; experiment: Effect on HAVCR2 gene expression in serum-starved HUVEC after 24 hrs by microarray analysis relative to control; summary of the method: as §4
[36] = tested on: HUVEC; experiment: Effect on MYLIP gene expression in serum-starved HUVEC after 24 hrs by microarray analysis relative to control; summary of the method: as §3
[37] = tested on: HUVEC; experiment: Effect on PODXL gene expression in serum-starved HUVEC after 24 hrs by microarray analysis relative to control; summary of the method: as §3
[38] = tested on: HUVEC; experiment: Effect on TM7SF2 gene expression in serum-starved HUVEC after 24 hrs by microarray analysis relative to control

In the case of `COc1ccc(Cn2nc(-c3ccccc3)c3cc(Cl)nc(N4CCNCC4)c32)cc1`, the “fold change (FC)” value [1] is reported as 0.0058, the log2FC [2] is reported as 0.5185 and the log2FC [3] is reported as 0.5417. It also gave a log2FC [4] of 0.5127 and a log2FC [5] of 0.0521.

`COc1ccc(Cn2nc(-c3ccccc3)c3cc(Nc4ccc(N5CCN(C)CC5)cc4)nc(N4CCNCC4)c32)cc1` showed a log2FC [6] of -0.1422, a log2FC [7] of -0.2889 and a log2FC [8] of 0.603. It also gave a log2FC [9] of -0.1058 and a log2FC [10] of 0.6142.

In the case of `COc1ccc(Cn2nc(-c3ccccc3)c3cc(Nc4ccc(N5CCN(C)CC5)cc4)nc(N4CCN(C)CC4)c32)cc1`, the “fold change (FC)” value [11] is reported as 0.4312, the “fold change (FC)” value [12] is reported as -0.5735 and the log2FC [13] is reported as -0.1788. The “fold change (FC)” value [14] was 0.5187, the “fold change (FC)” value [15] was 0.4595 and the “fold change (FC)” value [16] was 0.7445. For the same compound, the “fold change (FC)” value [17] was -0.059, the “fold change (FC)” value [18] was 0.2207 and the “fold change (FC)” value [19] was 1.0317. For the same compound, the “fold change (FC)” value [20] was 0.073, the log2FC [21] was -0.2938 and the “fold change (FC)” value [22] was 0.7741. The “fold change (FC)” value [23] was -0.4214, the “fold change (FC)” value [24] was 0.3857 and the “fold change (FC)” value [25] was 0.1554. The log2FC [26] was -0.7994, the log2FC [27] was 0.343 and the log2FC [28] was 0.0911. The “fold change (FC)” value [29] was -0.206, the log2FC [30] was -0.1879 and the log2FC [31] was 0.4634. For the same compound, the log2FC [32] was 0.5844, the “fold change (FC)” value [33] was -0.7529 and the “fold change (FC)” value [34] was -0.7151. The “fold change (FC)” value [35] was -0.7422, the log2FC [36] was -0.2675 and the log2FC [37] was 0.6696. For the same compound, the log2FC [38] was 1.5761.
